Reference: ChEMBL document CHEMBL4028911, “Discovery of a Small-Molecule Bromodomain-Containing Protein 4 (BRD4) Inhibitor That Induces AMP-Activated Protein Kinase-Modulated Autophagy-Associated Cell Death in Breast Cancer” (J Med Chem, 2017)
Calls of active or inactive are those of the source. No cut-off for these calls is given here.

Experiments:
[1] = molecular target: T1, Bromodomain-containing protein 4 (Homo sapiens, UniProt O60885); assay: Inhibition of BRD4 in human MDA-MB-231 cells assessed as downregulation of c-Myc expression at 3 uM measured up to 36 hrs by Western blot analysis; type: cell-based
Procedure, shortened: (§1)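 MCF-7 (1.5 μM) or MDA-MB-231 (3 μM) cells treated for indicated times. Adherent and floating cells lysed in RIPA with 1 mM PMSF. Equal protein run on 10-15% SDS-PAGE, blotted to PVDF, blocked in milk or BSA, HRP/ECL detection. β-actin loading control.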

MCF7 [2] = assay: Antitumor activity against CM-Dil-labeled human MCF7 cells implanted in transgenic zebrafish embryos assessed as tumor growth inhibition at 12.5 to 50 uM dosed via sterile dechlorinated tap water and measured on fifth day after implantation by fluorescence assay; type: functional, organism-based
[3] = molecular target: T1, Bromodomain-containing protein 4; assay: Inhibition of BRD4 interaction with AMPK in human MCF7 cells at 1.5 uM by co-immunoprecipitation assay; type: cell-based
Procedure, shortened: (§2)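 Cells lysed in RIPA buffer (40 mM Tris-HCl pH 7.5, 150 mM NaCl, 0.5% NP-40, 5% glycerol, 10 mM NaF, protease inhibitors). Lysates incubated overnight at 4 °C with BRD4 or p53 antibody plus protein A/G beads, washed 3 times, resolved on 10% SDS-PAGE and blotted for AMPKα or p53.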

[4] = molecular target: T1, Bromodomain-containing protein 4; assay: Inhibition of BRD4 in human MCF7 cells assessed as increase in ULK1 phosphorylation at ser317 at 1.5 uM up to 36 hrs by Western blot analysis; type: cell-based; procedure, shortened: as §1
[5] = molecular target: T2, Serine/threonine-protein kinase ULK1 (Homo sapiens) (UniProt O75385); assay: Activation of recombinant human ULK1 (1 to 649 residues) expressed in baculovirus infected Sf9 cells at 1 to 10^6 nM using MBP as substrate after 60 mins in presence of ATP by […] assay
T2 sequence (whole entry): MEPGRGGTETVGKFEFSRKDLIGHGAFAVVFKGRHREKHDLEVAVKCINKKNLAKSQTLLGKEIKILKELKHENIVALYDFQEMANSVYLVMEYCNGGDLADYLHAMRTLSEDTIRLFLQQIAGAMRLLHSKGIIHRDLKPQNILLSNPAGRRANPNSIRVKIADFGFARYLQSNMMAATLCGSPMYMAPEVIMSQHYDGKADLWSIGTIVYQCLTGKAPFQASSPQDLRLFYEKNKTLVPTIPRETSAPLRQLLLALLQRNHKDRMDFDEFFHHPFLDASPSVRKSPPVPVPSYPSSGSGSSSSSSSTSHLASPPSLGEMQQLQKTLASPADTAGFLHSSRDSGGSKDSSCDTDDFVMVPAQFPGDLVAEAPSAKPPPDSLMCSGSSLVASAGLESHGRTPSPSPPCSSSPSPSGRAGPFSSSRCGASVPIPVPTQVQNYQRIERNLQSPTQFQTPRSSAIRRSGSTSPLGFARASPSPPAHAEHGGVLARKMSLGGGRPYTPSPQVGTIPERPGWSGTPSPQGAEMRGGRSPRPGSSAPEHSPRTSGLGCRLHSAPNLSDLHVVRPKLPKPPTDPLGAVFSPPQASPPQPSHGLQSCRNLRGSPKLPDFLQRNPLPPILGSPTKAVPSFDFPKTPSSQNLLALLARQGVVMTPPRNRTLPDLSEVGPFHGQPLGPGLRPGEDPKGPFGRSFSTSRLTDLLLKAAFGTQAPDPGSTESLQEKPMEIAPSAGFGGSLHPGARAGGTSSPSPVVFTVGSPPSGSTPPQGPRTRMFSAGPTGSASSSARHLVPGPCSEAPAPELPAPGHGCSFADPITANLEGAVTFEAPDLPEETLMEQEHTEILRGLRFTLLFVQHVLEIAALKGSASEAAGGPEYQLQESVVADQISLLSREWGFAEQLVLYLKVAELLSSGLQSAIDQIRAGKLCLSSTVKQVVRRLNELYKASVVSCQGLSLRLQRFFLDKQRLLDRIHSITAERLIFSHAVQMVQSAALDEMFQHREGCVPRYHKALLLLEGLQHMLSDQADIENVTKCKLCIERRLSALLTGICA
Procedure, shortened: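 ADP-Glo luminescent kinase assay; AMPK or ULK1 enzyme, substrate, ATP and compound diluted in 40 mM Tris pH 7.5, 20 mM MgCl2, 0.1 mg/ml BSA, 50 µM DTT. Enzyme (10 ng) mixed with MBP (0.1 µg/µl)/ATP (10 µM) and compound, 60 min at room temperature. ADP-Glo reagent 40 min, then detection reagent 30 min, luminescence read; signal rises with kinase activity.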

[6] = molecular target: T1, Bromodomain-containing protein 4; assay: Inhibition of BRD4 in human MCF7 cells assessed as downregulation of AKT phosphorylation at ser473 at 1.5 uM measured up to 36 hrs by Western blot analysis; type: cell-based; procedure, shortened: as §1
[7] = molecular target: Bromodomain-containing protein 3 (Homo sapiens, UniProt Q15059); assay: Inhibition of recombinant human N-terminal GST-tagged BRD3 bromodomain-2 (306 to 417 residues) expressed in Escherichia coli expression system after 120 mins by TR-FRET assay
Bromodomain-containing protein 3, sequence (Q15059 whole entry, the tested form may be a part): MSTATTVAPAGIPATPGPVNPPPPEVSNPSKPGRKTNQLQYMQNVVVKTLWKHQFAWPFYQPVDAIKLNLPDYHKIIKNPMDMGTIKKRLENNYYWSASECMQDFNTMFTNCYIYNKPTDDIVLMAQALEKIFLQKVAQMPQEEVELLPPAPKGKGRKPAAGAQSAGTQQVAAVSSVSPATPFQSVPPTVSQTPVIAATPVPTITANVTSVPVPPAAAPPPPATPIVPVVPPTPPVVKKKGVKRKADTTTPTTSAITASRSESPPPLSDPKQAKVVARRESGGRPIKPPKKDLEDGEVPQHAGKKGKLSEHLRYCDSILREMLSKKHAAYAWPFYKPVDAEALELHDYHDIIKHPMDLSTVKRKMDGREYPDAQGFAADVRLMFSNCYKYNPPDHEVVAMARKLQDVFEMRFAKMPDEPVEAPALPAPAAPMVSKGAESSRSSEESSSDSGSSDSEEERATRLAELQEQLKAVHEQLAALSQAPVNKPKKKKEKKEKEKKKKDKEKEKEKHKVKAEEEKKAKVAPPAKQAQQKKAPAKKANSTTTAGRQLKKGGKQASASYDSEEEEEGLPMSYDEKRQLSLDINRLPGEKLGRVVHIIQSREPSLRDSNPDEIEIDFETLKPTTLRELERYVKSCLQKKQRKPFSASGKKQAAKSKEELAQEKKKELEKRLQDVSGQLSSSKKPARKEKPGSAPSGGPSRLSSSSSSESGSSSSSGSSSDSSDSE
Procedure, shortened: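 TR-FRET bromodomain binding. Recombinant BRD domain, BET ligand and test agent in 20 μl assay buffer with 1% DMSO final. Incubated 120 min at room temperature. Blank lacks BET ligand.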

MDA-MB-231 [8] = assay: Induction of autophagy in human MDA-MB-231 cells assessed as LC3 lipidation at 3 uM in presence of ATG5 siRNA by Western blot analysis; type: functional, cell-based
MCF7 [9] = assay: Effect on AKT expression in human MCF7 cells at 1.5 uM measured up to 36 hrs by Western blot analysis; type: ADME, cell-based; settings: mcf7, 36 h
Procedure, shortened: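 MCF-7 (1.5 µM) or MDA-MB-231 (3 µM) cells treated for indicated times. Adherent and floating cells lysed in RIPA with 1 mM PMSF, 4°C for 1 h. Equal protein run on 10-15% SDS-PAGE, transferred to PVDF, blocked with milk or BSA, probed with primary then HRP secondary antibodies, ECL detection; β-actin as loading control.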

MCF7 [10] = assay: Induction of autophagy in human MCF7 cells assessed as downregulation of p62/SQSTM1 expression at 1.5 uM in presence of ATG5 siRNA by Western blot analysis; type: functional, cell-based
[11] = molecular target: T1, Bromodomain-containing protein 4; assay: Inhibition of BRD4 in human MDA-MB-231 cells assessed as reduction in ATG13 protein expression at 3 uM up to 36 hrs by Western blot analysis; type: cell-based; procedure, shortened: as §1
MDA-MB-231 [12] = assay: Induction of autophagy in GFP-LC3 fused human MDA-MB-231 cells assessed as increase in LC3 puncta at 3 uM by fluorescence microscopy; type: functional, cell-based
Procedure, shortened: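 MCF-7 or MDA-MB-231 cells transfected with eGFP-LC3 plasmid, then treated with 1.5 or 3 µM respectively for 24 h. LC3 puncta viewed by fluorescence microscopy.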

[13] = molecular target: T1, Bromodomain-containing protein 4; assay: Inhibition of BRD4 interaction with p53 in human MCF7 cells at 1.5 uM by co-immunoprecipitation assay; type: cell-based; procedure, shortened: as §2

- inhibition [1]: Active
- inhibition [3]: Active
- inhibition [4]: Active
- Activity [5]: inactive
- inhibition [6]: Active
- IC50 [7]: > 100 µM
- inhibition [11]: Active
- inhibition [13]: Active
SMILES: Cc1cc(-c2nc3sc4c(c3c(=O)[nH]2)CCN(C)C4)cc(C)c1O
- TGI (MCF7 [2]): Active
- Activity (MDA-MB-231 [8]): inactive
- Activity (MCF7 [9]): Non-Toxic
- Activity (MCF7 [10]): inactive
- Activity (MDA-MB-231 [12]): Active
